Data on six molecules can be found in BindingDB's records for doi:10.1016/j.bmcl.2004.04.085 (Merck Sharp & Dohme Research Laboratories, 2004).

In test [1] the target is T1, Gamma-aminobutyric acid receptor subunit alpha-3/beta-3/gamma-2 (Homo sapiens, UniProt P34903+P18507+P28472).
T1 sequence (P34903 whole entry): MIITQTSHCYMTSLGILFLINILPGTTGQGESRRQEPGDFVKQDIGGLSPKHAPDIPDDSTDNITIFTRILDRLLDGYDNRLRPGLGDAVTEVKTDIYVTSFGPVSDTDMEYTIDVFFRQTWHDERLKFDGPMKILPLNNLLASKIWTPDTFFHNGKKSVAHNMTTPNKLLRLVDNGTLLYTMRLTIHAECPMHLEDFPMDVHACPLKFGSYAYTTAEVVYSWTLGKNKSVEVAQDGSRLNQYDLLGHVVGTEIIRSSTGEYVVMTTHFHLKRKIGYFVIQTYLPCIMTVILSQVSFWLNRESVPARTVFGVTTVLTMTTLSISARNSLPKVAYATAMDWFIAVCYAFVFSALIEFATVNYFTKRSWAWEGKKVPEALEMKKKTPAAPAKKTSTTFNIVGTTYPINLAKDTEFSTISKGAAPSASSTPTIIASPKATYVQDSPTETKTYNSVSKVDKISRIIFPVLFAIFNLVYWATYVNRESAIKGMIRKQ
T1 sequence (P18507 whole entry): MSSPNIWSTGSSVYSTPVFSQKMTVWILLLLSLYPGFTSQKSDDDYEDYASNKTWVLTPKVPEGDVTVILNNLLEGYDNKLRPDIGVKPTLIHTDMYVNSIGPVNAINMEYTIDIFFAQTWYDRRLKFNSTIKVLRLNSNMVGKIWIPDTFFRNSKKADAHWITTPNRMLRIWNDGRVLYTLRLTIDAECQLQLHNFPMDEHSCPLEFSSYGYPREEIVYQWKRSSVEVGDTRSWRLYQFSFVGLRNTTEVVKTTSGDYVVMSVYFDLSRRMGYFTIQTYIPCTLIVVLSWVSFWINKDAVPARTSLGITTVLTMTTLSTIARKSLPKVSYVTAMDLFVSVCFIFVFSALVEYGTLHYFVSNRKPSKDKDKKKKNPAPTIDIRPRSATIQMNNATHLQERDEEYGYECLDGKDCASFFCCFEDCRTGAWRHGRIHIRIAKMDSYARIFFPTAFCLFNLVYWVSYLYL
T1 sequence (P28472 whole entry): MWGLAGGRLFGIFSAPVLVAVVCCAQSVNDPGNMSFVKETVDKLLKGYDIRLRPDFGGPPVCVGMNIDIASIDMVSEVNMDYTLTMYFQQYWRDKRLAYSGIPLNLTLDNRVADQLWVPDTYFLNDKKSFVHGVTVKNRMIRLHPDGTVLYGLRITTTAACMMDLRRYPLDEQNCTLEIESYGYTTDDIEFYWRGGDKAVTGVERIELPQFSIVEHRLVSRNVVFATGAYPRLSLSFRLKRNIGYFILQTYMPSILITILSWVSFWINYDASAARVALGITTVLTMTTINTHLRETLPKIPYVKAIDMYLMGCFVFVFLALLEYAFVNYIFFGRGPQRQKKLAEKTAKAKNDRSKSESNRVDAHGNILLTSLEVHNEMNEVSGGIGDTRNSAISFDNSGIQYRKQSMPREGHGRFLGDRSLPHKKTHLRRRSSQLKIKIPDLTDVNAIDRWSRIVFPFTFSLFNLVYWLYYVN
Nature of the test: In vitro binding affinity against Gamma-aminobutyric acid A receptor, alpha 3 expressed in L(tk) cells by displacement of [3H]Ro-151788. The method, boiled down: (§1)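 Binding to cloned human α1β3γ2, α2β3γ2 or α3β3γ2 receptors stably expressed in L(tk-) cells, measured as displacement of [3H]Ro15-1788; means ± SEM, n = 3-7.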

Test [2] concerns the target T2, Gamma-aminobutyric acid receptor subunit alpha-1/beta-3/gamma-2 (Homo sapiens, UniProt P14867+P18507+P28472).
T2 sequence (P14867 whole entry): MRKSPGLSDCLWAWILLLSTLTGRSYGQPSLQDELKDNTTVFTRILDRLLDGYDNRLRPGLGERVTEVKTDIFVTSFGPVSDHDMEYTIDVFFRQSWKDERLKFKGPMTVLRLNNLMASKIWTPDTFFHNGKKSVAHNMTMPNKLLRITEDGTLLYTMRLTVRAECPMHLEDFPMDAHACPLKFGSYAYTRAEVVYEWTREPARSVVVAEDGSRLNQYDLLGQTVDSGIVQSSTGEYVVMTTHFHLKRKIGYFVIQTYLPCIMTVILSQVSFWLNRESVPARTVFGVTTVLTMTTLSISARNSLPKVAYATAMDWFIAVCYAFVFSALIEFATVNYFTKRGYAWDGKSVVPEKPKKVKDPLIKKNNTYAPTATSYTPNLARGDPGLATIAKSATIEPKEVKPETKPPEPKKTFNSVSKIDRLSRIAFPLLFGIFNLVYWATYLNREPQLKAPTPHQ
T2 sequence (P18507 whole entry): T1 sequence (P18507 whole entry)
T2 sequence (P28472 whole entry): T1 sequence (P28472 whole entry)
Nature of the test: In vitro binding affinity against gamma-aminobutyric acid A receptor, alpha 1 expressed in L(tk) cells by displacement of [3H]Ro-151788. An outline of the steps:
as §1

Test [3] concerns the target T1, Gamma-aminobutyric acid receptor subunit alpha-3/beta-3/gamma-2. The test can be described thus: In vitro displacement of [3H]Ro-151788 from human GABA-A receptor alpha-3-beta-3-gamma-2 subunits expressed in L(tk-) cells. An outline of the steps: as §1

For `O=c1c2c([nH]n1-c1ccc(Cl)cc1)C1CCCC1N=C2` (stereo not drawn) [2-(4-Chloro-phenyl)-2,5a,6,7,8,8a-hexahydro-5H-cyclopenta[b]pyrazolo[3,4-d]pyridin-3-one], in test [1], the Ki came to 1.1 nM.

Molecule `O=c1c2c([nH]n1-c1ccc(Cl)cc1)C1CCCCCC1N=C2` (stereo not drawn) [2-(4-Chloro-phenyl)-2,5a,6,7,8,9,10,10a-octahydro-5H-1,2,5-triaza-cyclohepta[e]inden-3-one] yielded a Ki in test [2] of 1.1 nM.

In test [1], `O=c1c2c([nH]n1-c1ccc(Cl)cc1)C1CN(CC3CC3)CCC1N=C2` (stereo not drawn) [2-(4-Chloro-phenyl)-8-cyclopropylmethyl-2,5,5a,6,7,8,9,9a-octahydro-pyrazolo[4,3-c][1,6]naphthyridin-3-one] gave a Ki of 7.5 nM.

Take `O=c1c2cnc3c(c2[nH]n1-c1ccc(OC2CC2)cc1)CCCC3` [2-(4-Cyclopropoxy-phenyl)-2,5,6,7,8,9-hexahydro-pyrazolo[4,3-c]quinolin-3-one]: the Ki is 1.1 nM in test [2] and 2.2 nM in test [3].

Regarding `O=c1c2cnc3c(c2[nH]n1-c1ccc(OC(F)F)cc1)CCCC3` [2-(4-Difluoromethoxy-phenyl)-2,5,6,7,8,9-hexahydro-pyrazolo[4,3-c]quinolin-3-one], the Ki in test [2] was determined as 1 nM; in test [1], 2.3 nM.

As to `O=c1c2cnc3c(c2[nH]n1-c1ccc(OC(F)(F)F)cc1)CCCC3` [2-(4-Trifluoromethoxy-phenyl)-2,5,6,7,8,9-hexahydro-pyrazolo[4,3-c]quinolin-3-one], the inhibition constant Ki in test [2] is 7.3 nM. That is a single-digit nanomolar value.
